Values belong to the molecule of their own block, whether it stands above or below them. Activity calls are given as the source filed them. The rule behind the calls is not given here.
How the values were obtained:
[1] = target: T1, N-acylethanolamine-hydrolyzing acid amidase (Rattus norvegicus, UniProt Q5KTC7); experiment: Inhibition of rat NAAA expressed in HEK293 cells using heptadecenoylethanolamide as substrate after 30 mins HPLC-MS/MS analysis
T1 sequence (Q5KTC7 whole entry): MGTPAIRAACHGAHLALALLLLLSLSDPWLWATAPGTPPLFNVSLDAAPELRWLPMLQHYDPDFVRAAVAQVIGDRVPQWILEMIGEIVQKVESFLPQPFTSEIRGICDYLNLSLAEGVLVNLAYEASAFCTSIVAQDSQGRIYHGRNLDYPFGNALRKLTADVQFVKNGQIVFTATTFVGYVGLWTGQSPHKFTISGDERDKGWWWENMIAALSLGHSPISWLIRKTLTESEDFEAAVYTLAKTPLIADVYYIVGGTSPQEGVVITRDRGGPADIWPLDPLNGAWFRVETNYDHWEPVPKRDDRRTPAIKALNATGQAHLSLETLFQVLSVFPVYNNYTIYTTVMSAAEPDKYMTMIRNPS
Method in brief: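 Enzyme source: HEK293 cells stably overexpressing rat NAAA, grown in DMEM/10% FBS with G418. Cells were sonicated in 20 mM Tris-HCl pH 7.5 with 0.32 M sucrose, and the 800 × g supernatant was used. 30 µg protein was incubated with 25 µM heptadecenoylethanolamide for 30 min at 37 °C in 50 mM phosphate pH 4.5 with 0.1% Triton X-100 and 3 mM DTT. Stopped with methanol containing heptadecanoic acid internal standard; remaining substrate measured by HPLC-MS/MS; IC50 from curve fitting.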

[2] = target: T2, Fatty-acid amide hydrolase 1 (Rattus norvegicus, UniProt P97612); experiment: Inhibition of rat FAAH expressed in HEK293 cells using [3H]AEA as substrate after 30 mins HPLC-MS/MS analysis; type: cell-based; conditions: in the assay text read “anandamide” for “[3H]AEA”
T2 sequence (P97612 whole entry): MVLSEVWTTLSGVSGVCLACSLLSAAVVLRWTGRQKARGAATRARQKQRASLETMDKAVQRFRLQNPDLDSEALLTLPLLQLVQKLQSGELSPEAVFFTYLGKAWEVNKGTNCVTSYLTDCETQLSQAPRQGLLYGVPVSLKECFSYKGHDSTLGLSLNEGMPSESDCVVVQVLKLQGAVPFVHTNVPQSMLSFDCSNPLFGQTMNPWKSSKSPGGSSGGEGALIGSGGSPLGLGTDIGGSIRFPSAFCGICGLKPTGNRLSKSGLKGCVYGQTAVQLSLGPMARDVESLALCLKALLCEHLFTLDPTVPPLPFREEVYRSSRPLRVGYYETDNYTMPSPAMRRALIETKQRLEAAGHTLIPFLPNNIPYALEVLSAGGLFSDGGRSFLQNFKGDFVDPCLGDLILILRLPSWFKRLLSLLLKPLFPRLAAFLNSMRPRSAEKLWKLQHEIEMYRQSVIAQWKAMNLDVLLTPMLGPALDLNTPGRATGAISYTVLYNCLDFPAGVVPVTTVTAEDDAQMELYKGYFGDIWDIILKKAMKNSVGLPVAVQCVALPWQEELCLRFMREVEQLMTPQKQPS
Method in brief: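 Lysate supernatant from HEK293 cells overexpressing rat FAAH (sonication in Tris-sucrose, 800 × g spin). 30 µg protein incubated at 37 °C with 25 µM anandamide in 50 mM Tris-HCl pH 8.0 containing 0.05% fatty-acid-free BSA. Quenched with methanol containing heptadecanoic acid internal standard; remaining substrate quantified by HPLC-MS/MS; IC50 by curve fitting.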

[3] = target: T3, N-acylethanolamine-hydrolyzing acid amidase (Rattus norvegicus) (UniProt Q5KTC7); experiment: Reversible inhibition of rat NAAA expressed in HEK293 cells at 5 uM using heptadecenoylethanolamide as substrate after 8 hrs by rapid dilution based HPLC-MS/MS analysis; type: cell-based
T3 sequence (whole entry): T1 sequence (Q5KTC7 whole entry)

[4] = Half life in pH 5 phosphate buffer by HPLC analysis; type: physicochemical
Method in brief: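 Compound at 1 µM final (DMSO ≤1%) in 50 mM phosphate buffer pH 5.0, held at 37 °C for 16 h; remaining compound determined by HPLC.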

[5] = Half life in rat 80% plasma by HPLC analysis; type: ADME, cell-free
Method in brief: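 Fresh rat plasma diluted to 80% (v/v) with PBS pH 7.4. Compound added to 1 µM final (DMSO ≤1%), incubated at 37 °C for 16 h; remaining compound measured by HPLC.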

Mus musculus [6] = experiment: Anti-inflammatory activity in mouse model of LPS-induced acute lung injury assessed as reduction in leukocytes in lungs at 30 mg/kg, po qd for 5 days by hematoxylin and eosin staining-based light microscopic analysis; type: functional, organism-based
Method in brief: (§1)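 129s mice (20-22 g), randomly grouped at 6-8 per group. Under anesthesia they received intratracheal LPS (7 mg/kg) in PBS. From the day of LPS they got oral dosing once daily at 30 mg/kg in saline with 5% PEG 400 and 5% Tween 80, or vehicle alone. Killed 5 days after LPS. Lungs were fixed in paraformaldehyde at 4 °C, paraffin-embedded, cut at 5 µm and H&E-stained.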

Mus musculus [7] = experiment: Anti-inflammatory activity in mouse model of LPS-induced acute lung injury assessed as reduction in lung edema at 30 mg/kg, po qd for 5 days by hematoxylin and eosin staining-based light microscopic analysis; type: functional, organism-based; method in brief: as §1
Mus musculus [8] = experiment: Anti-inflammatory activity in mouse model of LPS-induced acute lung injury at 30 mg/kg, po qd for 5 days co-treated with 2 mg/kg, ip bid PPAR-alpha antagonist MK886 by hematoxylin and eosin staining-based light microscopic analysis; type: functional, organism-based
Method in brief: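 129s mice (20-22 g), 6-8 per group, were anesthetized and given intratracheal LPS (7 mg/kg) in PBS. Oral dosing at 30 mg/kg once daily (vehicle: saline, 5% PEG 400, 5% Tween 80) started on the LPS day, together with MK886 at 2 mg/kg i.p. Sacrifice at day 5. Lungs were fixed in paraformaldehyde, embedded in paraffin, sectioned at 5 µm and stained with H&E.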

[9] = Half life in pH 7.4 tris-HCl buffer by HPLC analysis
[10] = target: T2, Fatty-acid amide hydrolase 1; experiment: Inhibition of rat FAAH expressed in HEK293 cells using anandamide as substrate after 30 mins HPLC-MS/MS analysis
[11] = target: T4, Acid ceramidase (Rattus norvegicus) (UniProt Q6P7S1); experiment: Inhibition of rat acid ceramidase at 100 uM using N-lauroylceramide as substrate after 30 mins by LC-MS analysis relative to control
T4 sequence (whole entry): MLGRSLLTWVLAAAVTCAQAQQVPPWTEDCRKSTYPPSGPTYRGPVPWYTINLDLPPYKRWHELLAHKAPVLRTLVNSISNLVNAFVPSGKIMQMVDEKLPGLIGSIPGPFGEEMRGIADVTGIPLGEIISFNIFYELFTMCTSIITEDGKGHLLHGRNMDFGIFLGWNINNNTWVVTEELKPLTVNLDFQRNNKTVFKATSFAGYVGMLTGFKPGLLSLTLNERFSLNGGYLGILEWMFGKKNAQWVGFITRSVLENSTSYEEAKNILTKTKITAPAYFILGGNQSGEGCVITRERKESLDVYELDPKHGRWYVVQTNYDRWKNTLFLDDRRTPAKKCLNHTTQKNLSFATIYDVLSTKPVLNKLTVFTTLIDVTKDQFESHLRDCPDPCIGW
Method in brief: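 100 µg recombinant rat acid ceramidase incubated for 30 min at 37 °C in 50 mM phosphate pH 5.0 with 0.1% Triton X-100, 3 mM DTT, 100 µM N-lauroylceramide substrate and test compound. Stopped with methanol containing 1 nmol heptadecanoic acid; products analysed by LC/MS.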

Rattus norvegicus = organism: Rattus norvegicus; experiment: Selectivity ratio of IC50 for rat FAAH expressed in HEK293 cells to IC50 for rat […]; type: cell-based
[12] = compound: O=C(/C=C/c1ccc(-c2ccccc2)cc1)N1CCCC1; experiment: Competitive inhibition of rat NAAA expressed in HEK293 cells assessed as substrate Vmax at 5 uM using heptadecenoylethanolamide as substrate after 30 mins by Michaelis Menten plot analysis (reference value: 5.89 +/- 0.12 nmol/min/mg protein); type: cell-based
[13] = compound: O=C(/C=C/c1ccc(-c2ccccc2)cc1)N1CCCC1; experiment: Competitive inhibition of rat NAAA expressed in HEK293 cells assessed as substrate Km at 5 uM using heptadecenoylethanolamide as substrate after 30 mins by Michaelis Menten plot analysis (reference value: 207 +/- 16 uM); type: cell-based

Molecule: COC(=O)c1ccc(CCCCCCC(=O)N2CCCC2)cc1
IC50 [1]: > 100 µM

Molecule: O=C(CCC1CCC(Oc2ccccc2)CC1)N1CCCC1 (configuration not stated)
IC50 [1]: 2.8 µM
IC50 [2]: 45.1 µM

Molecule: O=C(CCCCCCc1cccnc1)N1CCCC1
IC50 [1]: > 100 µM

Molecule: O=C(CCCCCCc1cccc(F)c1)N1CCCC1
IC50 [1]: 7.3 µM

Molecule: Cc1ccccc1CCCCCCC(=O)N1CCCC1
IC50 [1]: 68.4 µM

Molecule: O=C(CCCCCCC1CCCCC1)N1CCCC1
IC50 [1]: 5.7 µM

Molecule: O=C(CCCC/C=C/c1cccc(OCc2ccccc2)c1)N1CCCC1
IC50 [1]: > 100 µM

Molecule: O=C(CCCC/C=C/c1ccc(OCc2ccccc2)cc1)N1CCCC1
IC50 [1]: > 100 µM

Molecule: Cc1cccc(CCCCCCC(=O)N2CCCC2)c1
IC50 [1]: 8.3 µM

Molecule: COc1cccc(CCCCCCC(=O)N2CCCC2)c1
IC50 [1]: > 100 µM

Molecule: O=C(/C=C/C=C/c1ccc2c(c1)OCO2)N1CCCC1 [TRICHOSTACHINE]
IC50 [1]: 4.1 µM
IC50 [10]: 61.3 µM

Molecule: O=C(O)c1cccc(CCCCCCC(=O)N2CCCC2)c1
IC50 [1]: > 100 µM

Molecule: O=C(CCCCCCc1ccccn1)N1CCCC1
IC50 [1]: > 100 µM

Molecule: O=C(CCCCCCc1ccsc1)N1CCCC1
IC50 [1]: 13.2 µM

Molecule: CCCc1cccc(CCCCCCC(=O)N2CCCC2)c1
IC50 [1]: > 100 µM

Molecule: O=C(CCCCCCc1ccccc1F)N1CCCC1
IC50 [1]: 13.7 µM

Molecule: COC(=O)c1cccc(CCCCCCC(=O)N2CCCC2)c1
IC50 [1]: > 100 µM

Molecule: O=C(CCCCc1ccc2c(c1)OCO2)N1CCCC1
IC50 [1]: 5.5 µM
IC50 [2]: 42.8 µM

Molecule: O=C(CCCCCCc1ccccc1Cl)N1CCCC1
IC50 [1]: > 100 µM

Molecule: O=C(CCCCCCc1cccc(Cl)c1)N1CCCC1
IC50 [1]: 3.7 µM

Molecule: O=C(CCC1CCC(c2ccccc2)CC1)N1CCCC1 (configuration not stated)
IC50 [1]: 0.48 µM
IC50 [2]: 66 µM

Molecule: O=C(CCCCCCc1cccc(O)c1)N1CCCC1
IC50 [1]: > 100 µM

B1: N-acylethanolamine-hydrolyzing acid amidase (Rattus norvegicus), Q5KTC7 (protein)
chain: T1 sequence (Q5KTC7 whole entry)
Vmax [12]: 5.88 nmol/min/mg
Km [13]: 322 µM

The next lines start with results.

IC50 [1]: 33.2 µM
Molecule: Cc1ccc(-c2ccc(CCC(=O)N3CCCC3)cc2)cc1

IC50 [1]: 35.4 µM
Molecule: COc1ccc(CCCCCCC(=O)N2CCCC2)cc1

IC50 [2]: 91.5 µM
Molecule: O=C(CCc1ccc(-c2ccccc2)cc1)N1CCCC1

IC50 [1]: 1.5 µM
IC50 [2]: 550 µM
inhibition [3]: Active
half-life [4]: > 16 h
half-life [5]: > 16 h
half-life [9]: > 16 h
Molecule: O=C(/C=C/c1ccc(-c2ccccc2)cc1)N1CCCC1
Activity (Mus musculus [6]): Active
Activity (Mus musculus [7]): Active
Activity (Mus musculus [8]): inactive

IC50 [1]: 1.8 µM
Molecule: O=C(CCc1ccc(-c2cccc(F)c2)cc1)N1CCCC1

IC50 [1]: 9.6 µM
Molecule: Cc1ccc(CCCCCCC(=O)N2CCCC2)cc1

IC50 [1]: > 100 µM
Molecule: O=C(CCc1ccc(-c2cccs2)cc1)N1CCCC1

IC50 [1]: > 100 µM
Molecule: CCCc1ccc(CCCCCCC(=O)N2CCCC2)cc1

IC50 [1]: 0.7 µM
Molecule: O=C(CCc1ccc(OC2CCCCC2)cc1)N1CCCC1

IC50 [1]: 2.5 µM
Molecule: O=C(CCc1ccc(-c2ccsc2)cc1)N1CCCC1

IC50 [1]: > 100 µM
IC50 [2]: 120 µM
Molecule: O=C(CCc1ccc(Oc2ccccc2)cc1)N1CCCC1

IC50 [1]: > 100 µM
Molecule: Cc1ccccc1-c1ccc(CCC(=O)N2CCCC2)cc1

IC50 [1]: 2.8 µM
Molecule: O=C(CCc1ccc(-c2ccccc2F)cc1)N1CCCC1

IC50 [1]: > 100 µM
Molecule: O=C(O)c1ccc(CCCCCCC(=O)N2CCCC2)cc1

IC50 [1]: > 100 µM
Molecule: O=C(CCc1ccc(-c2ccccc2Cl)cc1)N1CCCC1

IC50 [1]: 16.5 µM
Molecule: Cc1cccc(-c2ccc(CCC(=O)N3CCCC3)cc2)c1

IC50 [1]: 8 µM
Molecule: O=C(CCCCCCc1ccc(F)cc1)N1CCCC1

IC50 [1]: > 100 µM
Molecule: O=C(CCc1ccc(-c2cccnc2)cc1)N1CCCC1

IC50 [1]: 0.5 µM
inhibition [11]: < 10%
Molecule: O=C(CCc1ccc(C2CCCCC2)cc1)N1CCCC1
Ratio IC50 (Rattus norvegicus): > 200

IC50 [1]: 34.5 µM
Molecule: O=C(CCCCCCc1ccc(Cl)cc1)N1CCCC1

IC50 [1]: > 100 µM
IC50 [2]: 91 µM
Molecule: O=C(CCc1ccc(-c2ccc3c(c2)OCO3)cc1)N1CCCC1

IC50 [1]: 5.6 µM
Molecule: O=C(CCCCCCc1ccc(O)cc1)N1CCCC1

IC50 [1]: 25.4 µM
Molecule: O=C(CCc1ccc(-c2cccc(Cl)c2)cc1)N1CCCC1

IC50 [1]: 3.4 µM
Molecule: O=C(CCc1ccc(-c2ccc(F)cc2)cc1)N1CCCC1

IC50 [1]: 48.6 µM
Molecule: O=C(CCc1ccc(-c2ccc(Cl)cc2)cc1)N1CCCC1

IC50 [1]: > 100 µM
Molecule: O=C(CCc1ccc(-c2ccccn2)cc1)N1CCCC1

IC50 [1]: 14.1 µM
Molecule: O=C(CCCCCCc1cccs1)N1CCCC1
